pEC50: −log10 of the molar value.

A short description of data set [1]: Cytotoxicity against mock-infected human MT4 cells after 4 days by MTT assay. It is filed as cell-based. The essentials:
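Mock-infected MT-4 cells, 1 × 10⁴ per well in RPMI 1640 with 10% FCS, 37 °C, 5% CO₂. Exposed to serial compound dilutions from a 100 mM DMSO stock diluted in medium, in parallel with the antiviral assay. Viability read by MTT. CC₅₀ taken as concentration reducing viability of mock-infected cells by 50%.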
A general note: Tetrazolium dyes change colour on reduction, which living cells bring about.

In data set [2] the test system is Human immunodeficiency virus 1. Kind of data set: Antiviral activity against NNRTI-resistant HIV1 3B with reverse transcriptase K103R+V179D+P225H mutation in human MT4 cells assessed as protection against virus-induced cytopathogenicity after 4 days by MTT assay. The conditions noted are these: Human immunodeficiency virus 1, 3B, MT4, 96 h. It is filed as functional, organism-based. An outline of the steps: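 K103R+V179D+P225H (EFV^R) virus, from IIIB passaged in MT-4 cells under efavirenz; stock 4.0×10⁷ CCID50/mL. Added to 1×10⁴ MT-4 cells/well (RPMI 1640, 10% FCS, 37 °C, 5% CO2) with compound dilutions from 100 mM DMSO stock, amount causing complete cytopathogenicity at day 4. Viability by MTT; EC50 = concentration giving 50% protection.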
(In general: Damage to the host cells serves as the signal in cytopathic effect assays.)

Data set [3] concerns Human immunodeficiency virus 1. Kind of data set: Antiviral activity against NNRTI-resistant HIV1 with reverse transcriptase Y181C mutation in human MT4 cells assessed as protection against virus-induced cytopathogenicity after 4 days by MTT assay. The data set is classed as functional, organism-based. As to conditions: Human immunodeficiency virus 1, MT4, 96 h. The essentials: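 Y181C virus (NIH N119) came from an AZT-sensitive clinical isolate passaged in CEM then MT-4 cells with nevirapine; stock 1.2×10⁸ CCID50/mL. It infected 1×10⁴ MT-4 cells/well (RPMI 1640, 10% FCS, 37 °C, 5% CO2) with compound dilutions from 100 mM DMSO stock, at a dose giving full cytopathogenicity by day 4. Readout MTT; EC50 = 50% protection.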

The test system of data set [4] is Human immunodeficiency virus 1. Kind of data set: Antiviral activity against NNRTI-resistant HIV1 3B with reverse transcriptase K103N+Y181C mutation in human MT4 cells assessed as protection against virus-induced cytopathogenicity after 4 days by MTT assay. It is filed as functional, organism-based. As to conditions: Human immunodeficiency virus 1, 3B, MT4, 96 h. The essentials: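 MT-4 cells (RPMI 1640, 10% FCS, 37 °C, 5% CO2), 1×10⁴/well, with compound serial dilutions from 100 mM DMSO stock, infected with K103N+Y181C virus (NIH A17, from IIIB passaged in H9 cells with BI-RG 587; stock 2.1×10⁷ CCID50/mL) at dose giving full cytopathogenicity by day 4. MTT viability; EC50 = 50% protection.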

In data set [5] the test system is Human immunodeficiency virus 1. Kind of data set: Antiviral activity against wild type HIV1 3B assessed as protection as protection against virus-induced cytopathogenicity after 4 days by MTT assay. The data set is classed as functional. The conditions noted are these: Human immunodeficiency virus 1, 3B, 96 h. The essentials:
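HIV-1 IIIB from supernatants of persistently infected H9/IIIB cells. MT-4 cells, 1 × 10⁴ per well in RPMI 1640 with 10% FCS, exposed to serial compound dilutions (100 mM DMSO stock diluted in medium). Virus inoculum sized in CCID₅₀ to give complete cytopathogenicity by day 4. Incubated at 37 °C, then viability read by MTT. EC₅₀ taken as concentration giving 50% protection from virus-induced cytopathogenicity.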

Turning to `O=c1c2ccccc2sn1/N=C/c1ccccc1[N+](=O)[O-]`, in data set [1], the CC50 (commonly the concentration that lowers cell viability or growth by half) at 96 h was 68 µM. In addition, the pEC50 (usually the negative decadic logarithm of the EC50, by convention in mol/L) in data set [2] is 4.70; in data set [3] it was 4.70; in data set [4] it was 4.48; in data set [5], 4.72.
On to `O=c1c2ccccc2sn1/N=C/c1ccc([N+](=O)[O-])cc1`, for which the CC50 at 96 h in data set [1] was more than 100 µM. In addition, the pEC50 in data set [2] is 4.48; in data set [3], 4.54; in data set [4] it was 4.44; in data set [5], 4.35.
On the same counts, the results for `Cc1ccc2sn(/N=C/c3cccc(Cl)c3)c(=O)c2c1` are 59 µM, 4.60, less than 4.23, less than 4.23 and less than 4.23.
For `O=c1c2ccccc2sn1/N=C/c1ccc(O)c(O)c1`, the CC50 at 96 h in data set [1] was found to be 44 µM. Also, the negative logarithm of the EC50 (pEC50) in data set [2], in data set [3], in data set [4] and in data set [5] was less than 4.36 throughout.
In data set [1], `COc1cc(/C=N/n2sc3ccc(C)cc3c2=O)ccc1O` showed a CC50 at 96 h of 16 µM. In addition, the pEC50 in data set [2], in data set [3], in data set [4] and in data set [5] was less than 4.80 in each case.
Take `O=c1c2ccccc2sn1/N=C/c1ccc2c(c1)OCO2`: the CC50 at 96 h in data set [1] was determined as 17 µM. Further, the pEC50 in data set [2], in data set [3], in data set [4] and in data set [5] was less than 4.77 in each case.
`Cc1ccc2sn(/N=C/c3ccccc3F)c(=O)c2c1` registered a CC50 at 96 h in data set [1] of 18 µM. Besides, the pEC50 in data set [2], in data set [3], in data set [4] and in data set [5] was less than 4.74 in each case.
In data set [1], `O=c1c2ccccc2sn1/N=C/c1cccc([N+](=O)[O-])c1` returned a CC50 at 96 h of more than 100 µM. The pEC50 in data set [2] is 4.96; in data set [3], 4.89; in data set [4] it was 4.24; in data set [5] it was 4.44.
Compound `O=c1c2ccccc2sn1/N=C/c1ccc(Cl)cc1` came in with a CC50 at 96 h in data set [1] of 26 µM. For the same compound, the pEC50 was 5.54 in data set [2], not above 4.96 in data set [3], less than 4.59 in data set [4] and less than 4.59 in data set [5].
Turning to `Cc1ccc2sn(/N=C/c3ccc(Cl)cc3)c(=O)c2c1`, in data set [1], the CC50 at 96 h was determined as 57 µM. The pEC50 in data set [2] is 4.96; in data set [3], 4.66; in data set [4], 4.48; in data set [5] it was 4.62.
Turning to `O=c1c2ccccc2sn1/N=C/c1ccc([N+](=O)[O-])cc1[N+](=O)[O-]`, in data set [1], the CC50 at 96 h was more than 100 µM. The pEC50 in data set [2], in data set [4] and in data set [5] was less than 4.00 in each case.
The compound `Cc1ccc2sn(/N=C/c3ccc(F)cc3)c(=O)c2c1` came in with a CC50 at 96 h in data set [1] of 15 µM. The pEC50 in data set [2] is 5.14; in data set [3], less than 4.82; in data set [4], less than 4.82; in data set [5], less than 4.82.
As for `O=c1c2ccccc2sn1/N=C/c1cccc(F)c1`, in data set [1], the CC50 at 96 h is 15 µM. Further, the pEC50 in data set [2] was 5.05; in data set [3] it was less than 4.82; in data set [4] it was less than 4.82; in data set [5], less than 4.82.
In turn, `Cc1ccc2sn(/N=C/c3cccc(O)c3)c(=O)c2c1` displayed a CC50 at 96 h in data set [1] of 16 µM. For the same compound, the pEC50 in data set [2] is 5.08; in data set [3] it was less than 4.80; in data set [4] it was less than 4.80; in data set [5], less than 4.80.
The compound `COc1ccc(/C=N/n2sc3ccc(C)cc3c2=O)cc1` showed a CC50 at 96 h in data set [1] of 55 µM. Besides, the pEC50 in data set [2], in data set [3], in data set [4] and in data set [5] was less than 4.26 in each case.
In data set [1], `Cc1ccc2sn(/N=C/c3ccccc3O)c(=O)c2c1` came in with a CC50 at 96 h of 30 µM. Besides, the pEC50 in data set [2], in data set [3], in data set [4] and in data set [5] was less than 4.52 each time.
As to `COc1cc(/C=N/n2sc3ccccc3c2=O)ccc1O`, the midpoint of cytotoxicity in data set [1], the CC50 at 96 h, lay at 15 µM. In addition, the pEC50 in data set [2], in data set [3], in data set [4] and in data set [5] was less than 4.82 in each case.
Take `Cc1ccc2sn(/N=C/c3ccccc3[N+](=O)[O-])c(=O)c2c1`: the CC50 at 96 h in data set [1] is more than 100 µM. Further, the pEC50 in data set [2] is 4.00; in data set [3], less than 4.00; in data set [4], less than 4.00; in data set [5], less than 4.00.
Regarding `O=c1c2ccccc2sn1/N=C/c1ccccc1O`, the CC50 at 96 h in data set [1] is 18 µM. The pEC50 in data set [2], in data set [3], in data set [4] and in data set [5] was less than 4.74 throughout.
On to `CCCCCCCCCCC/C=N/n1sc2ccccc2c1=O`, for which, in data set [1], it took 17 µM to reach half-maximal cytotoxicity (CC50 at 96 h). For the same compound, the pEC50 in data set [2], in data set [3], in data set [4] and in data set [5] was less than 4.77 throughout.
`Cc1ccc2sn(/N=C/c3ccccc3)c(=O)c2c1`: the CC50 at 96 h in data set [1] worked out at 44 µM. In addition, the pEC50 was not above 4.48 in data set [2], not above 4.48 in data set [3], less than 4.36 in data set [4] and not above 4.48 in data set [5].
In turn, `O=c1c2ccccc2sn1/N=C/C=C/c1ccccc1` showed a CC50 at 96 h in data set [1] of 18 µM. For the same compound, the pEC50 in data set [2], in data set [3], in data set [4] and in data set [5] was less than 4.74 in each case.
Turning to `Cc1ccc2sn(/N=C/c3ccccc3Cl)c(=O)c2c1`, in data set [1], the CC50 at 96 h is more than 100 µM. Also, the pEC50 in data set [2] was 4.10; in data set [3] it was 4.00; in data set [4], less than 4.00; in data set [5], 4.09.
On the same counts, the results for `O=c1c2ccccc2sn1/N=C/c1ccc(F)cc1` are 17 µM, not above 4.77, less than 4.77, less than 4.77 and 5.36.
Compound `Cc1ccc2sn(/N=C/c3ccc4c(c3)OCO4)c(=O)c2c1` returned a CC50 at 96 h in data set [1] of more than 100 µM. Further, the pEC50 in data set [2] is 4.70; in data set [3], 4.48; in data set [4], 4.33; in data set [5], 4.48.
Consider `COc1ccc(/C=N/n2sc3ccccc3c2=O)cc1`, for which the midpoint of cytotoxicity in data set [1], the CC50 at 96 h, lay at 19 µM. For the same compound, the pEC50 in data set [2], in data set [3], in data set [4] and in data set [5] was less than 4.72 in each case.
In data set [1], `Cc1ccc2sn(/N=C/c3ccc([N+](=O)[O-])cc3[N+](=O)[O-])c(=O)c2c1` displayed a CC50 at 96 h of more than 100 µM. In addition, the pEC50 in data set [2], in data set [3], in data set [4] and in data set [5] was less than 4.00 throughout.
On to `CCCCCCCCCCC/C=N/n1sc2ccc(C)cc2c1=O`, for which, in data set [1], the CC50 at 96 h was 19 µM. Besides, the pEC50 in data set [2], in data set [3], in data set [4] and in data set [5] was less than 4.72 throughout.
For the compound `O=c1c2ccccc2sn1/N=C/c1ccccc1F`, it took 20 µM to reach half-maximal cytotoxicity in data set [1] (CC50 at 96 h). The pEC50 in data set [2] was less than 4.70; in data set [3] it was less than 4.70; in data set [4], less than 4.70; in data set [5], not above 4.96.
The compound `Cc1ccc2sn(/N=C/c3ccc(O)c(O)c3)c(=O)c2c1` had a CC50 at 96 h in data set [1] of 49 µM. Besides, the pEC50 in data set [2], in data set [3], in data set [4] and in data set [5] was less than 4.31 throughout.
In data set [1], `O=c1c2ccccc2sn1/N=C/c1ccc(O)cc1O` gave a CC50 at 96 h of 21 µM. The pEC50 in data set [2], in data set [3], in data set [4] and in data set [5] was less than 4.68 in each case.
On to `O=c1c2ccccc2sn1/N=C/c1cccc(O)c1`, for which the CC50 at 96 h in data set [1] stood at 15 µM. Besides, the pEC50 in data set [2], in data set [3], in data set [4] and in data set [5] was less than 4.82 each time.
Consider `Cc1ccc2sn(/N=C/c3ccc([N+](=O)[O-])cc3)c(=O)c2c1`, for which the CC50 at 96 h in data set [1] was more than 100 µM. The pEC50 in data set [2] was 4.14; in data set [3] it was not above 4.00; in data set [4] it was less than 4.00; in data set [5] it was less than 4.00.

These data come from ChEMBL document CHEMBL1137687, “Anti-HIV evaluation of benzo[d]isothiazole hydrazones” (Eur J Med Chem, 2009).
